Bioassay records deposited in PubChem BioAssay by several laboratories.
S1P3 antag – S1P3 receptor antagonists, primary screen, cell-based; CHO S1P3 NFAT-BLA reporter, FRET fluorescence, antagonist mode; inhibition, % at 4.98 µM; hit rate 0.27% among 170,000; AID 485, 2006;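 active means inhibition above the plate cutoff, the mean inhibition of test wells on that plate plus 3 SD, cut at about 28% in these data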;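 further: cells challenged with S1P at its EC80 of 0.8 µM; blue over green emission ratio from cleaved BLA substrate after 4 h stimulation; 0% = S1P-stimulated wells and 100% = unstimulated DMSO-only wells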
Target sequence (Q99500 whole entry, looked up): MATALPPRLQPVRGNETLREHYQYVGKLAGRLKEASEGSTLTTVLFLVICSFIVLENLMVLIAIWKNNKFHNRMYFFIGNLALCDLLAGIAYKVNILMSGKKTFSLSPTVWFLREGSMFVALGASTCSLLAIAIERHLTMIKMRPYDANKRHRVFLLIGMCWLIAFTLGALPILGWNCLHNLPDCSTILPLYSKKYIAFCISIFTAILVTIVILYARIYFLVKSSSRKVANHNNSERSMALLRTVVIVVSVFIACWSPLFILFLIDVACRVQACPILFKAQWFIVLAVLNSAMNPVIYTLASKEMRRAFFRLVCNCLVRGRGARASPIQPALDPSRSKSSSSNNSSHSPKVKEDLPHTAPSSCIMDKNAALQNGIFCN
CHOP inh – inhibitors of CHOP promoter induction, primary screen, cell-based, unfolded protein response, luciferase reporter; CHO-K1 CHOP-promoter luciferase, tunicamycin-induced, 15-18 h; inhibition, % at 10 µM; hit rate 3.8% among 220,000;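 active means compounds that reduced the stress-induced luciferase reporter signal by more than about 70% of percent inhibition, limit read from the data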;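 further: 0% = tunicamycin plus vehicle and 100% = wells without tunicamycin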
MDM2 E3 inh – MDM2-luciferase reporter signal enhancers, primary screen, MDM2 E3 ligase inhibitor project, cell-based, luminescence, 1536-well; E3 ubiquitin-protein ligase Mdm2 (Homo sapiens), Q00987; cell-based MDM2 ubiquitination luciferase reporter, 2 h; 0 = plate control, 100 = twice control, blank-subtracted; signal enhancement, % at 5 µM; hit rate 0.11% among 210,000;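 active means signal enhancement of 30% or more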;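 further: luminescence tracks abundance of the self-degrading MDM2-luciferase fusion protein; higher signal means inhibition of MDM2 E3 ligase activity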
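System: stable MDM2–luciferase fusion reporter cells / Input: 2000 cells seeded into each well / Schedule: 4 h settle plus 2 h compound, 37 °C / Compound: single-point 5 µM / Buffer or medium: cells held in DMEM / Benchmarks: control and blank well means / Evaluation: percent signal gain over controls, blank-subtracted / Measured by: luciferase luminescence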
Hsp70 act – Hsp70 transcriptional activators, primary screen, cell-based, HeLa, Hsp70 promoter luciferase, luminescence, 10 µM | activation, % at 10 µM | AID 1203, 2008 | HeLa Hsp70 promoter luciferase reporter; scaled: vehicle 0, proteasome-inhibitor control 100% | hit rate 0.04% among 200,000;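 active means activation above the mean across all tested compounds plus 3 SD, cutoff set per campaign, cut at about 5.5% in these data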;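 further: 100% = MG132 at 30 µM as the positive control and 0% = DMSO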
CHOP inh conf – retest of CHOP induction inhibitors, confirmation, cell-based; inhibition, % at 10 µM; AID 504437, 2011; hit rate 45% among 2,100; CHO-CHOP promoter luciferase reporter, tunicamycin-induced, luminescence; shares compounds with CHOP inh;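 active means mean of three repeat readings of reporter signal inhibition above a set limit, cut at about 70% in these data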;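 further: 0% = tunicamycin plus vehicle and 100% = wells lacking tunicamycin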
The depositor's hits bear a star; nt = not tested or not shown. The list is not random: actives were taken first. Their share in the collection is about 4%.

SMILES | S1P3 antag | CHOP inh | MDM2 E3 inh | Hsp70 act | CHOP inh conf
O=C(COC(=O)CNS(=O)(=O)c1cccc(Br)c1)Nc1ccccc1Sc1ccccc1 | -14 | 96* | -5 | 0 | 8
COc1ccccc1NC(=O)c1c(Nc2ccccc2F)sc(C(=O)Nc2cccc(Cl)c2)c1N | -8 | 108* | -2 | 0 | 63
COc1ccc(OC)c(C2C(C(=O)Nc3cccnc3)=C(C)NC3=C2C(=O)CCC3)c1 (configuration not stated) | -23 | 37 | -7 | 0 | nt
CC1CCC(n2c(=S)[nH]c3ccccc3c2=O)CC1 (configuration not stated) | 14 | 103* | -10 | 0 | 104*
Cc1ccccc1NC(=O)NC1CCCCC1C (configuration not stated) | 2 | -8 | -20 | 0 | nt
Cc1c(NC(=S)NC(=O)c2sc3ccccc3c2Cl)cccc1C(=O)O | -15 | -4 | -12 | 0 | nt
O=c1c2c([N+](=O)[O-])cc([N+](=O)[O-])cc2sn1-c1ccc(Br)cc1 | -1 | 97* | 2 | 0 | 12
O=C1CC(NCc2ccc3c(c2)OCO3)C(=O)N1CCc1ccccc1 (configuration not stated) | -8 | -17 | -2 | 0 | nt
Cc1ccc(Sc2ccc(/C=C3/C(=O)NN(c4ccccc4)C3=O)o2)cc1 | 1 | 98* | nt | nt | 36
Cc1cccc(NCC(=O)N/N=C\c2cccc(Oc3ccccc3)c2)c1 | -5 | 104* | -8 | 0 | 81*
O=C(CN1CCN(C(=O)c2ccccc2F)CC1)Nc1ccc(Br)cc1 | -2 | 29 | -20 | -1 | nt
CC(C)Cc1ccc(C(C)C(=O)Nc2nccs2)cc1 (configuration not stated) | nt | 96* | -11 | 0 | 94*
O=C(Nc1cccc(-c2nc3ncccc3o2)c1)c1sc2ccccc2c1Cl | nt | 104* | -14 | 0 | 103*
Cc1ccccc1OCc1n(CC(=O)OC2CC(C)CCC2C(C)C)c2ccccc2[n+]1C (configuration not stated) | -10 | 108* | -24 | 0 | 137*
Cc1cc(N/N=C/c2ccc(O)c(C)c2O)nc(-c2ccccc2O)n1 | -7 | 107* | -25 | 0 | 28
COC(=O)c1nn(-c2ccc(OC)cc2)c(=O)cc1O | 1 | -14 | -10 | 0 | nt
NC(=O)c1cc(-c2ccccc2)nc2ccc(Br)cc12 | 1 | 16 | -7 | nt | nt
CC(C)(C)NC(=O)C(c1cccs1)N(C(=O)c1csnn1)c1ccccc1F (configuration not stated) | 7 | -18 | -3 | 0 | nt
Cn1/c(=N/N=C/c2ccccn2)sc2ccccc21 | 6 | 38 | -26 | 0 | nt
COc1cccc2sc(NC(=O)c3ccc(Br)s3)nc12 | nt | 104* | -9 | 1 | 48
COC(=O)c1cc2cc(NS(=O)(=O)c3ccc(C)cc3)ccc2s1 | nt | 103* | -7 | 0 | 14
O=C(CCCCl)OCc1cn(-c2ccc(Cl)cc2)nn1 | -2 | 10 | 5 | 0 | nt
Nc1cccc2c1C(=O)N(C(=O)/C=C/c1cccc(F)c1)C2=O | -7 | 103* | 8 | 0 | 127*
O=C(CSc1nc2cc(Cl)ccc2s1)Nc1cccc(S(=O)(=O)N2CCOCC2)c1 | -17 | 6 | -7 | 0 | nt
COc1ccc(CCN(C)C(=S)NC(=O)c2ccc(F)cc2Cl)cc1OC | -14 | 9 | -16 | 0 | nt
CCCC(=O)OCCNc1cc(Sc2nc3ccccc3[nH]2)c2nonc2c1[N+](=O)[O-] | -7 | 110* | -11 | 0 | 138*
Cc1ccc(-c2cc(C(=O)NCc3cnn(C)c3)c3cc(Br)ccc3n2)cc1 | 11 | 101* | -7 | 0 | 20
Cc1ccc(NC(=S)NC(=O)c2ccc(-c3ccc(Cl)cc3)o2)c(O)c1 | -14 | 12 | -10 | 0 | nt
O=C(Nc1ccc2cn[nH]c2c1)c1c(Cl)cccc1Cl | 4 | 43 | -19 | 0 | nt
Cc1nn(CCC#N)c2nc(-c3ccccc3)cc(C(F)(F)F)c12 | nt | 106* | 2 | 0 | 83*
